# Results as given in ChEMBL document CHEMBL5058577, “EUbOPEN Chemogenomics Library 2 (Multiplex)” (2022).
# System: Fibroblast
# Assay: Multiplex assay against human fibroblast
# Format: toxicity, cell-based
# Outline: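 Cells stained live at seeding with Hoechst33342, BioTracker Green Microtubule Cytoskeleton Dye, MitoTracker Red and Annexin V Alexa Fluor 680 were imaged on a CQ1 microscope at 37°C and 5% CO2 after compound addition. Their classification by CellPathfinder machine-learning gating ran from Hoechst high-intensity objects versus normal cells, to healthy, pyknosed or fragmented nuclei among normal cells, to mitotic or apoptotic among pyknosed cells. Tubulin, mitochondrial-mass and membrane-permeability phenotypes are per cents of healthy-nucleus cells.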
# [1] = 12 h, 1 µM, compound concentration 1 uM, replicate 1
# [2] = 12 h, 1 µM, compound concentration 1 uM, replicate 2
# [3] = 12 h, 10 µM, compound concentration 10 uM, replicate 1
# [4] = 12 h, 10 µM, compound concentration 10 uM, replicate 2
# [5] = 24 h, 1 µM, compound concentration 1 uM, replicate 1
# [6] = 24 h, 1 µM, compound concentration 1 uM, replicate 2
# [7] = 24 h, 10 µM, compound concentration 10 uM, replicate 1
# [8] = 24 h, 10 µM, compound concentration 10 uM, replicate 2
# [9] = 48 h, 1 µM, compound concentration 1 uM, replicate 1
# [10] = 48 h, 1 µM, compound concentration 1 uM, replicate 2
# [11] = 48 h, 10 µM, compound concentration 10 uM, replicate 1
# [12] = 48 h, 10 µM, compound concentration 10 uM, replicate 2
smiles,measurement,setting,value
COc1c(Nc2ccc(S(C)(=O)=O)nc2C)ncnc1OC1CCN(C(=O)OC(C)C)CC1 [ADP-597],Population Apoptotic (%),[1],57%
same,Population Fragmented Nuclei (%),[1],14%
same,Population Healthy Nuclei (%),[1],71%
same,Population Hoechst High Intensity Objects (%),[1],3%
same,Population Membrane Permeable-Phenotype (%),[1],0%
same,Population Mitochondria Different-Phenotype (%),[1],10%
same,Population Mitotic Cells (%),[1],42%
same,Population Normal (%),[1],96%
same,Population Pyknosed Nuclei (%),[1],14%
same,Population Tubulin-Different-Phenotype (%),[1],34%
same,Total Cell Count,[1],133
same,Population Apoptotic (%),[2],42%
same,Population Fragmented Nuclei (%),[2],27%
same,Population Healthy Nuclei (%),[2],40%
same,Population Hoechst High Intensity Objects (%),[2],4%
same,Population Membrane Permeable-Phenotype (%),[2],2%
same,Population Mitochondria Different-Phenotype (%),[2],7%
same,Population Mitotic Cells (%),[2],57%
same,Population Normal (%),[2],95%
same,Population Pyknosed Nuclei (%),[2],33%
same,Population Tubulin-Different-Phenotype (%),[2],27%
same,Total Cell Count,[2],105
same,Population Apoptotic (%),[3],44%
same,Population Fragmented Nuclei (%),[3],21%
same,Population Healthy Nuclei (%),[3],58%
same,Population Hoechst High Intensity Objects (%),[3],2%
same,Population Membrane Permeable-Phenotype (%),[3],0%
same,Population Mitochondria Different-Phenotype (%),[3],15%
same,Population Mitotic Cells (%),[3],56%
same,Population Normal (%),[3],97%
same,Population Pyknosed Nuclei (%),[3],20%
same,Population Tubulin-Different-Phenotype (%),[3],54%
same,Total Cell Count,[3],127
same,Population Apoptotic (%),[4],39%
same,Population Fragmented Nuclei (%),[4],43%
same,Population Healthy Nuclei (%),[4],27%
same,Population Membrane Permeable-Phenotype (%),[4],11%
same,Population Mitochondria Different-Phenotype (%),[4],14%
same,Population Mitotic Cells (%),[4],60%
same,Population Normal (%),[4],98%
same,Population Pyknosed Nuclei (%),[4],28%
same,Population Tubulin-Different-Phenotype (%),[4],77%
same,Total Cell Count,[4],100
same,Population Apoptotic (%),[5],47%
same,Population Fragmented Nuclei (%),[5],17%
same,Population Healthy Nuclei (%),[5],67%
same,Population Hoechst High Intensity Objects (%),[5],4%
same,Population Membrane Permeable-Phenotype (%),[5],0%
same,Population Mitochondria Different-Phenotype (%),[5],1%
same,Population Mitotic Cells (%),[5],52%
same,Population Normal (%),[5],95%
same,Population Pyknosed Nuclei (%),[5],15%
same,Population Tubulin-Different-Phenotype (%),[5],27%
same,Total Cell Count,[5],146
same,Population Apoptotic (%),[6],37%
same,Population Fragmented Nuclei (%),[6],25%
same,Population Healthy Nuclei (%),[6],50%
same,Population Hoechst High Intensity Objects (%),[6],10%
same,Population Membrane Permeable-Phenotype (%),[6],10%
same,Population Mitochondria Different-Phenotype (%),[6],2%
same,Population Mitotic Cells (%),[6],62%
same,Population Normal (%),[6],89%
same,Population Pyknosed Nuclei (%),[6],24%
same,Population Tubulin-Different-Phenotype (%),[6],48%
same,Total Cell Count,[6],109
same,Population Apoptotic (%),[7],52%
same,Population Fragmented Nuclei (%),[7],20%
same,Population Healthy Nuclei (%),[7],60%
same,Population Hoechst High Intensity Objects (%),[7],5%
same,Population Membrane Permeable-Phenotype (%),[7],0%
same,Population Mitochondria Different-Phenotype (%),[7],5%
same,Population Mitotic Cells (%),[7],47%
same,Population Normal (%),[7],94%
same,Population Pyknosed Nuclei (%),[7],18%
same,Population Tubulin-Different-Phenotype (%),[7],41%
same,Total Cell Count,[7],131
same,Population Apoptotic (%),[8],27%
same,Population Fragmented Nuclei (%),[8],49%
same,Population Healthy Nuclei (%),[8],31%
same,Population Hoechst High Intensity Objects (%),[8],6%
same,Population Membrane Permeable-Phenotype (%),[8],10%
same,Population Mitochondria Different-Phenotype (%),[8],3%
same,Population Mitotic Cells (%),[8],72%
same,Population Normal (%),[8],93%
same,Population Pyknosed Nuclei (%),[8],19%
same,Population Tubulin-Different-Phenotype (%),[8],75%
same,Total Cell Count,[8],99
same,Population Apoptotic (%),[9],64%
same,Population Fragmented Nuclei (%),[9],25%
same,Population Healthy Nuclei (%),[9],63%
same,Population Hoechst High Intensity Objects (%),[9],2%
same,Population Membrane Permeable-Phenotype (%),[9],0%
same,Population Mitochondria Different-Phenotype (%),[9],4%
same,Population Mitotic Cells (%),[9],35%
same,Population Normal (%),[9],97%
same,Population Pyknosed Nuclei (%),[9],11%
same,Population Tubulin-Different-Phenotype (%),[9],30%
same,Total Cell Count,[9],152
same,Population Apoptotic (%),[10],42%
same,Population Fragmented Nuclei (%),[10],28%
same,Population Healthy Nuclei (%),[10],51%
same,Population Hoechst High Intensity Objects (%),[10],9%
same,Population Membrane Permeable-Phenotype (%),[10],2%
same,Population Mitochondria Different-Phenotype (%),[10],0%
same,Population Mitotic Cells (%),[10],57%
same,Population Normal (%),[10],90%
same,Population Pyknosed Nuclei (%),[10],20%
same,Population Tubulin-Different-Phenotype (%),[10],59%
same,Total Cell Count,[10],102
same,Population Apoptotic (%),[11],73%
same,Population Fragmented Nuclei (%),[11],29%
same,Population Healthy Nuclei (%),[11],58%
same,Population Hoechst High Intensity Objects (%),[11],8%
same,Population Membrane Permeable-Phenotype (%),[11],0%
same,Population Mitochondria Different-Phenotype (%),[11],20%
same,Population Mitotic Cells (%),[11],26%
same,Population Normal (%),[11],91%
same,Population Pyknosed Nuclei (%),[11],12%
same,Population Tubulin-Different-Phenotype (%),[11],57%
same,Total Cell Count,[11],131
same,Population Apoptotic (%),[12],75%
same,Population Fragmented Nuclei (%),[12],56%
same,Population Healthy Nuclei (%),[12],36%
same,Population Hoechst High Intensity Objects (%),[12],2%
same,Population Membrane Permeable-Phenotype (%),[12],2%
same,Population Mitochondria Different-Phenotype (%),[12],18%
same,Population Mitotic Cells (%),[12],25%
same,Population Normal (%),[12],97%
same,Population Pyknosed Nuclei (%),[12],7%
same,Population Tubulin-Different-Phenotype (%),[12],84%
same,Total Cell Count,[12],108
